The test system of data set [1] is HIV-1 (NL4.3 virus). To be noted: 21 days bi-daily dosing at 100 mg/kg; ref Stoddart et al. [29]; cited from earlier work.
A further data set relates to HIV-1 in CD4+ HeLa cells. Description: CD4+ HeLa HIV-1 inhibitory FACS assay. It is filed as cell-based. To be noted: Human immunodeficiency virus 1, HeLa, 48 h, read-out: HIV-1 HeLa cells IC50. A general note: In flow cytometry, cells or beads pass a laser one at a time.
In data set [2] the target is HCV NS5A-cyclophilin A complex (Homo sapiens, UniProt P62937). Description: biochemical.
The test system of another data set is HIV-1 viral load. Particulars: 14 days dosing, HIV/HCV co-infected patients; cited from earlier work.
The test system of data set [3] is HepG2 cells stably replicating HBV. Kind of data set: HBV antiviral assay in cells stably replicating HBV. The format is cell-based. Particulars: Hepatitis B virus, 72 h. An outline of the steps:
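HepG2 cells stably replicating HBV were treated with test compound at 0.1, 1 or 10 μM, with DMSO as control, for 3 days. Supernatant was then removed and cells were retreated. After a further 72 hr, HBsAg and HBeAg were measured by ELISA and HBV DNA was quantified, all in cell extracts and in triplicate.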

Data set [4] deals with HCV Huh7 Gt1a replicon (H77). Kind of data set: HCV replicon antiviral assay, genotype 1a. It is filed as cell-based. To be noted: Hepatitis C virus, Huh-7, 72 h, read-out: HCV Huh7 Gt1a replicon EC50. The essentials: (§1)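 Subgenomic replicon cells were maintained at 37°C, 5% CO2 in DMEM with 10% FBS and 250 μg/ml G418. They were seeded at 5 × 10³ cells/well without G418. Next day, serial dilutions of compound in DMEM plus 5% FBS were added for 72 hr at 37°C. HCV RNA was measured by one-step TaqMan real-time RT-PCR, with ribosomal RNA as the cell-number/cytotoxicity control. EC50 was derived from both measurements.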
A general note: A replicon is a self-replicating genome or part of one, used to study replication in cells.

The next data set deals with HCV Huh7 Gt1b replicon. Kind of data set: HCV replicon antiviral assay, genotype 1b. It is filed as cell-based. To be noted: Hepatitis C virus, Huh-7, 72 h, read-out: HCV Huh7 Gt1b replicon EC50. The essentials: as §1
Data set [5] in a line: Plasma protein binding analysis. It is filed as in vitro ADME. To be noted: human.
The test system of data set [6] is HCV Gt1b replicon in Huh 5-2 cells. Description: HCV antiviral assay Huh 5-2. It is filed as cell-based. Particulars: Hepatitis C virus, Huh-5-2, 96 h, read-out: HCV Huh5.2 Gt1b replicon EC50. The essentials:
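Huh 5-2 cells seeded at 6.5 × 10³/well in DMEM with 250 μg/ml G418 and held 24 hr at 37°C, 5% CO2. Medium then replaced by 3-fold serial dilutions of test compound in complete DMEM without G418. After 4 days at 37°C, luciferase activity read and expressed as percent of untreated controls.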

In data set [7] the test system is Huh7 cells transfected with HBV DNA. Description: HBV antiviral assay in cells transfected with HBV DNA. To be noted: test/control value, day 3, 2 µM. The format is cell-based. An outline of the steps: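 Huh7 cells were transfected with HBV DNA (8 μg) in the presence of 2 μM test compound or DMSO. On day 3, de novo HBsAg in cell extracts or supernatants was quantified by ELISA in triplicate. A test/control value was calculated from these readings.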

The next data set can be described thus: Cytostatic assay. The format is cell-based. To be noted: human, Huh 5-2 cells.
Data set [8] concerns HIV-1 (NL4.3 virus). Kind of data set: SCID-hu Thy/Liv mouse model of HIV-1 infection. It is filed as in vivo, SCID-hu Thy/Liv mice. Particulars: oral bi-daily 14 days, 50 or 100 mg/kg/day. The essentials: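 Human fetal thymus and liver were coimplanted under the kidney capsule of male C.B-17 SCID mice aged 6–8 weeks. Implants were inoculated with NL4-3 by direct injection 18 weeks later; controls received medium. Groups of six received 50 or 100 mg/kg/day by twice-daily oral gavage from day −1 until implant collection 2 weeks post-inoculation. Implant cells were assayed for p24 (ELISA), viral RNA (bDNA) and CD3/CD4/CD8 thymocytes (flow cytometry). Results are means with SD.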

Data set [9] can be described thus: Solubility analysis in PBS pH 7.4. The format is physicochemical. To be noted: pH 7.4, aqueous buffer, kinetic from dmso stock.
Data set [10] has as its system HCV Huh7 Gt2a replicon (JFH-1). Kind of data set: HCV replicon antiviral assay, genotype 2a. The format is cell-based. Particulars: Hepatitis C virus, Huh-7, 72 h, read-out: HCV Huh7 Gt2a replicon EC50. An outline of the steps:
as §1

Converted amounts (≈) assume the structure as drawn. Read-outs that look alike come from different tables or passages of the source.

Sequence of HCV NS5A-cyclophilin A complex (P62937 whole entry, one chain of several): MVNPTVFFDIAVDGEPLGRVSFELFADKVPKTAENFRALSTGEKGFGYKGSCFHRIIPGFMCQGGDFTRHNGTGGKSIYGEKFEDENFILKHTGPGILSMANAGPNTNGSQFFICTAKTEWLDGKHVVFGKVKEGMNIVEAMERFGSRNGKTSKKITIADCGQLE

As for `Nc1nc(=O)n([C@@H]2CS[C@H](CO)O2)cc1F` [emtricitabine], the “viral RNA reductions” value in the data set on HIV-1 (NL4.3 virus) [1] was 1–4 log10.
Regarding `O=C1Nc2ccc(Cl)cc2[C@@](C#CC2CC2)(C(F)(F)F)O1` [efavirenz], in the data set with HIV-1 (NL4.3 virus) [1], the “viral RNA reductions” value is on record as 1–4 log10.
`C/C=C/C[C@@H](C)[C@@H](O)[C@H]1C(=O)N[C@@H](CC)C(=O)N(C)[C@H](C)C(=O)N(CC)[C@@H](C(C)C)C(=O)N[C@@H](C(C)C)C(=O)N(C)[C@@H](CC(C)C)C(=O)N[C@@H](C)C(=O)N[C@H](C)C(=O)N(C)[C@@H](CC(C)C)C(=O)N(C)[C@@H](CC(C)C)C(=O)N(C)[C@@H](C(C)C)C(=O)N1C` [Alisporivir]: the IC50 in the data set with HIV-1 in CD4+ HeLa cells is 1500 ± 240 nM; in data set [2], 240 ± 20 nM; in data set [3] (read-out: HBV Huh7 stable HBV DNA IC50) it was greater than 10000 nM; in [3] (read-out: HBV Huh7 stable HBeAg IC50) it was greater than 10000 nM; in data set [3] (read-out: HBV Huh7 stable HBsAg IC50) it was greater than 10000 nM. Further, the “mean drop in viral load” value in the data set on HIV-1 viral load is recorded as ~ 1 log. The EC50 in data set [4] came out at 98 ± 11 nM; with HCV Huh7 Gt1b replicon, 76 ± 5 nM; in [6], 96 ± 23 nM; in data set [10], 102 ± 8 nM. For the same molecule, the fraction unbound at 5 h, 1 µM in data set [5] is less than 0.04. In addition, the “HBV HepG2 transfected HBsAg T/C d3 at 2uM” value in [7] came to 18%. This molecule also displayed a half-maximal cytotoxic concentration (CC50) at 3 days in “Cytostatic assay” of 11200 nM. Further, the “overt signs of toxicity” value in the data set with HIV-1 (NL4.3 virus) [8] was “No overt signs of toxicity”. Also, in data set [9], the solubility at 4 h was 15 µM (≈ 18.2 µg/mL).
Regarding `Cc1ccnc2c1NC(=O)c1cccnc1N2C1CC1` [nevirapine], the “viral RNA reductions” value in the data set with HIV-1 (NL4.3 virus) [1] was 1–4 log10.
Consider `COC(=O)N[C@H](C(=O)N[C@@H](Cc1ccccc1)[C@@H](O)CN(Cc1ccc(-c2ccccn2)cc1)NC(=O)[C@@H](NC(=O)OC)C(C)(C)C)C(C)(C)C` [atazanavir], for which, in the data set on HIV-1 (NL4.3 virus) [1], the “viral RNA reductions” value is 1–4 log10.

In general, IC50 refers to the concentration needed to halve the response being measured. As usually defined, the EC50 is the concentration needed to bring the measured effect to its halfway point. By fraction unbound is commonly meant free concentration divided by total concentration. Usually CC50 stands for the concentration that lowers cell viability or growth by half. The low end stands for greater toxicity to the cells, the high end for lower toxicity to the cells. The term solubility denotes the concentration that dissolves in the medium under given conditions.

Source of the values: article PMC4336584 (Chemistry & biology, 2015).
